{"source": "ChEMBL document CHEMBL4017537", "about": "“Discovery of a Potent and Specific M. tuberculosis Leucyl-tRNA Synthetase Inhibitor: (S)-3-(Aminomethyl)-4-chloro-7-(2-hydroxyethoxy)benzo[c][1,2]oxaborol-1(3H)-ol (GSK656)” (J Med Chem, 2017)", "key": {"[1]": {"test": "Oral bioavailability in CD-1 mouse at 30 mg/kg administered via gavage after 24 hrs by LC-MS/MS analysis", "type": "ADME, organism-based", "conditions": "in vivo"}, "[2]": {"test": "Tmax in C57BL/6 mouse at 26.1 mg/kg administered as single dose via oral gavage measured up to 24 hrs by LC-MS/MS analysis", "type": "ADME, organism-based", "conditions": "in vivo"}, "Mus musculus [3]": {"system": "Mus musculus", "test": "Dose normalized AUC (0 to 24 hrs) in CD-1 mouse at 30 mg/kg administered via oral gavage by LC-MS/MS analysis", "type": "ADME, organism-based", "conditions": "in vivo"}, "[4]": {"test": "AUC (0 to 24 hrs) in C57BL/6 mouse at 26.1 mg/kg administered as single dose via oral gavage by LC-MS/MS analysis", "type": "ADME, organism-based", "set-up": "dose 26.1 mg/kg, time < 24 hr, route oral", "conditions": "in vivo"}, "[5]": {"test": "AUC (0 to 24 hrs) in CD-1 mouse at 30 mg/kg administered via oral gavage by LC-MS/MS analysis", "type": "ADME, organism-based", "set-up": "dose 30 mg/kg, time < 24 hr, route oral", "conditions": "in vivo"}, "[6]": {"test": "Volume of distribution at steady state in CD-1 mouse at 30 mg/kg, iv after 24 hrs by LC-MS/MS analysis", "type": "ADME, organism-based", "conditions": "in vivo, read-out: Vdss"}, "[7]": {"test": "AUC (0 to infinity) in CD-1 mouse at 30 mg/kg, iv after 24 hrs by LC-MS/MS analysis", "type": "ADME, organism-based", "set-up": "dose 30 mg/kg, route intravenous, time infinity", "conditions": "in vivo"}, "[8]": {"test": "Clearance in C57BL/6 mouse at 28.5 mg/kg, iv administered as single dose measured up to 8 hrs by LC-MS/MS analysis", "type": "ADME, organism-based", "conditions": "in vivo"}, "Mus musculus [9]": {"system": "Mus musculus", "test": "Dose normalized AUC (0 to infinity) in CD-1 mouse at 30 mg/kg, iv after 24 hrs by LC-MS/MS analysis", "type": "ADME, organism-based", "conditions": "in vivo"}, "Mus musculus [10]": {"system": "Mus musculus", "test": "Dose normalized AUC (0 to infinity) in C57BL/6 mouse at 28.5 mg/kg, iv administered as single dose measured up to 8 hrs by LC-MS/MS analysis", "type": "ADME, organism-based", "conditions": "in vivo"}, "Mus musculus [11]": {"system": "Mus musculus", "test": "Toxicity in mouse at 50 mg/kg, qd", "type": "organism-based", "conditions": "in vivo"}, "Mus musculus [12]": {"system": "Mus musculus", "test": "Dose normalized AUC (0 to 24 hrs) in C57BL/6 mouse at 26.1 mg/kg administered as single dose via oral gavage by LC-MS/MS analysis", "type": "ADME, organism-based", "conditions": "in vivo"}, "[13]": {"test": "Half life in C57BL/6 mouse at 28.5 mg/kg, iv administered as single dose measured up to 8 hrs by LC-MS/MS analysis", "type": "ADME, organism-based", "conditions": "in vivo"}, "[14]": {"test": "AUC (0 to infinity) in C57BL/6 mouse at 28.5 mg/kg, iv administered as single dose measured up to 8 hrs by LC-MS/MS analysis", "type": "ADME, organism-based", "set-up": "dose 28.5 mg/kg, time infinity, route intravenous", "conditions": "in vivo"}, "Mus musculus [15]": {"system": "Mus musculus", "test": "Toxicity in mouse at 150 mg/kg", "type": "organism-based", "conditions": "in vivo", "procedure,_shortened": "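Maximum single tolerated dose study: healthy mice each got one dose, and tolerability was judged across escalating dose levels.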"}, "[16]": {"system": "Mycobacterium tuberculosis", "test": "Antimicrobial activity against Mycobacterium tuberculosis H37Rv infected in C57BL/6J mouse assessed as bacterial load in lungs at 1 mg/kg qd administered for 8 consecutive weeks starting from 6 weeks post infection measured 24 hrs post last dose (reference value: 6.4 +/- 0.3 log10CFU)", "type": "functional", "procedure,_shortened": "(§1)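 C57BL/6J mice infected intratracheally with ~10² CFU M. tuberculosis H37Rv. Dosed QD, 7 days/week, for 8 weeks starting 6 weeks post-infection; killed ≥24 h after last dose. Lung homogenates plated on 7H11/10% OADC for 21 days at 37 °C. n = 3 per dose group, 7 for controls; mean (SD); ANOVA with Dunnett's test versus 14-week untreated.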"}, "Mus musculus [17]": {"system": "Mus musculus", "test": "Dose normalized AUC (0 to infinity) in C57BL/6 mouse at 5.5 mg/kg, iv administered as single dose measured up to 24 hrs by LC-MS/MS analysis", "type": "ADME, organism-based", "conditions": "in vivo"}, "[18]": {"system": "Mycobacterium tuberculosis", "test": "Antimicrobial activity against Mycobacterium tuberculosis H37Rv infected in C57BL/6J mouse assessed as bacterial load in lungs at 3 mg/kg qd administered for 8 consecutive weeks starting from 6 weeks post infection measured 24 hrs post last dose (reference value: 6.4 +/- 0.3 log10CFU)", "type": "functional", "procedure,_shortened": "as §1"}, "[19]": {"test": "Toxicity in mouse administered qd", "conditions": "in vivo"}, "[20]": {"test": "Oral bioavailability in C57BL/6 mouse at 30 mg/kg administered as single dose via gavage measured up to 24 hrs by LC-MS/MS analysis", "type": "ADME, organism-based", "conditions": "in vivo"}, "[21]": {"test": "Toxicity in mouse", "type": "organism-based", "conditions": "in vivo"}, "[22]": {"system": "Mycobacterium tuberculosis", "test": "Antimicrobial activity against Mycobacterium tuberculosis H37Rv infected in C57BL/6J mouse assessed as bacterial load in lungs at 0.1 mg/kg qd administered for 8 consecutive weeks starting from 6 weeks post infection measured 24 hrs post last dose (reference value: 6.4 +/- 0.3 log10CFU)", "type": "functional", "procedure,_shortened": "as §1"}, "[23]": {"system": "Mycobacterium tuberculosis", "test": "Antimicrobial activity against Mycobacterium tuberculosis H37Rv infected in C57BL/6J mouse assessed as bacterial load in lungs at 10 mg/kg qd administered for 8 consecutive weeks starting from 6 weeks post infection measured 24 hrs post last dose (reference value: 6.4 +/- 0.3 log10CFU)", "type": "functional", "procedure,_shortened": "as §1"}, "[24]": {"test": "AUC (0 to 24 hrs) in C57BL/6 mouse at 30 mg/kg administered as single dose via oral gavage by LC-MS/MS analysis", "type": "ADME, organism-based", "set-up": "time < 24 hr, dose 30 mg/kg, route oral", "conditions": "in vivo"}, "[25]": {"test": "Cmax in C57BL/6 mouse at 30 mg/kg administered as single dose via oral gavage measured up to 24 hrs by LC-MS/MS analysis", "type": "ADME, organism-based", "set-up": "dose 30 mg/kg, route oral", "conditions": "in vivo"}, "[26]": {"system": "Mycobacterium tuberculosis", "test": "Antimicrobial activity against Mycobacterium tuberculosis H37Rv infected in C57BL/6J mouse assessed as bacterial load in lungs at 30 mg/kg qd administered for 8 consecutive weeks starting from 6 weeks post infection measured 24 hrs post last dose (reference value: 6.4 +/- 0.3 log10CFU)", "type": "functional", "procedure,_shortened": "as §1"}, "[27]": {"test": "AUC (0 to infinity) in C57BL/6 mouse at 5.5 mg/kg, iv administered as single dose measured up to 24 hrs by LC-MS/MS analysis", "type": "ADME, organism-based", "set-up": "dose 5.5 mg/kg, time infinity, route intravenous", "conditions": "in vivo"}, "[28]": {"target": "Leucine--tRNA ligase, cytoplasmic (Homo sapiens, UniProt Q9P2J5)", "sequence (Q9P2J5 whole entry)": "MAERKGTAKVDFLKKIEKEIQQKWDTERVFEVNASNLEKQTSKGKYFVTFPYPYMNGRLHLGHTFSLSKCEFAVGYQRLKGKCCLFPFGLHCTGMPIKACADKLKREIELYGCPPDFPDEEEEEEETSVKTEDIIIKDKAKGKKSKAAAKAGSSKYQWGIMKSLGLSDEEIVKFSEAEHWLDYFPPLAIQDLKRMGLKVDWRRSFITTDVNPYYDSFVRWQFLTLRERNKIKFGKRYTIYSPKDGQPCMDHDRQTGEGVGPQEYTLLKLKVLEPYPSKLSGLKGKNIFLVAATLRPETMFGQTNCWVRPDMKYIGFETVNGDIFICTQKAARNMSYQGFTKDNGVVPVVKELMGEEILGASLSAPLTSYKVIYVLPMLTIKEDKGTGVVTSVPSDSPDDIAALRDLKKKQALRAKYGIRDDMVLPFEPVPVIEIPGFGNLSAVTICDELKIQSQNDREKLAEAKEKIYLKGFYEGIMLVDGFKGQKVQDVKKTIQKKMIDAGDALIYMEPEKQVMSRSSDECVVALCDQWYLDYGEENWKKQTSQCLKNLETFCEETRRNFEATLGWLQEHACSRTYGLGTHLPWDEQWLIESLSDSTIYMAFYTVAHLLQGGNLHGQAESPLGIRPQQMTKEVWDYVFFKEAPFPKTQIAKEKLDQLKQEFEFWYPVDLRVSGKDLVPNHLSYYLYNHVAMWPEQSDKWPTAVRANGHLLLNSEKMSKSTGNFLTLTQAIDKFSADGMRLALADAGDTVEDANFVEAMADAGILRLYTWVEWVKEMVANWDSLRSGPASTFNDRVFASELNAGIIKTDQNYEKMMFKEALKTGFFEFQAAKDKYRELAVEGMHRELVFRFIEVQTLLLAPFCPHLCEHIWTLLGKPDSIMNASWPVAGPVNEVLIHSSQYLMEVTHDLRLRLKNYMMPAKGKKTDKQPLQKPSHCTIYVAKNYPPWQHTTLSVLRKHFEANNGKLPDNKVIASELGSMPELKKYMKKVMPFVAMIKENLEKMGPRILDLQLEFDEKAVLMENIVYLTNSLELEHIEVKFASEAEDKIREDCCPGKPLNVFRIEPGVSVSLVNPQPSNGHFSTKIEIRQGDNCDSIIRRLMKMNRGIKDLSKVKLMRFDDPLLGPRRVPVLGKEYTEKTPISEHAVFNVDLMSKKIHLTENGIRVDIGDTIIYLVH", "test": "Inhibition of human N-terminal 6His-tagged cytoplasmic LeuRS expressed in Escherichia coli BL21(DE3) assessed as […] after 20 mins by liquid scintillation counting analysis"}, "[29]": {"test": "Clearance in C57BL/6 mouse at 5.5 mg/kg, iv administered as single dose measured up to 24 hrs by LC-MS/MS analysis", "type": "ADME, organism-based", "conditions": "in vivo"}, "[30]": {"test": "Tmax in C57BL/6 mouse at 30 mg/kg administered as single dose via oral gavage measured up to 24 hrs by LC-MS/MS analysis", "type": "ADME, organism-based", "conditions": "in vivo", "procedure,_shortened": "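C57BL/6 female mice (18−20 g) got one oral gavage dose of 30 mg/kg in 1% methylcellulose. Peripheral whole blood was sampled from 15 min to 24 h postdose, n = 3 mice per time point, and drug concentrations were measured in blood.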"}, "[31]": {"system": "Mycobacterium tuberculosis", "test": "Antimicrobial activity against Mycobacterium tuberculosis H37Rv infected in C57BL/6J mouse assessed as log reduction in bacterial load in lungs administered qd for 8 consecutive weeks starting from 6 weeks post infection measured 24 hrs post last dose", "type": "functional", "procedure,_shortened": "as §1"}, "[32]": {"test": "Half life in C57BL/6 mouse at 5.5 mg/kg, iv administered as single dose measured up to 24 hrs by LC-MS/MS analysis", "type": "ADME, organism-based", "conditions": "in vivo"}, "[33]": {"system": "Mycobacterium tuberculosis", "test": "Antimicrobial activity against Mycobacterium tuberculosis H37Rv infected in C57BL/6J mouse assessed as bacterial load in lungs at 0.3 mg/kg qd administered for 8 consecutive weeks starting from 6 weeks post infection measured 24 hrs post last dose (reference value: 6.4 +/- 0.3 log10CFU)", "type": "functional", "procedure,_shortened": "as §1"}}, "data": [{"compound": "CCOc1ccc(Br)c2c1B(O)O[C@@H]2CN", "values": [{"measurement": "bioavailability", "setting": "[1]", "value": 100, "unit": "%"}, {"measurement": "Tmax", "setting": "[2]", "value": 2, "unit": "h"}, {"measurement": "AUC/dose", "setting": "Mus musculus [3]", "value": 1.92, "unit": "µg·h/mL"}, {"measurement": "AUC(0-t) at 24 h", "setting": "[4]", "value": 77900, "unit": "ng·h/mL"}, {"measurement": "AUC(0-t) at 24 h", "setting": "[5]", "value": 57600, "unit": "ng·h/mL"}, {"measurement": "Vd", "setting": "[6]", "value": 3.2, "unit": "L/kg"}, {"measurement": "AUC(0-inf)", "setting": "[7]", "value": 43400, "unit": "ng·h/mL"}, {"measurement": "clearance", "setting": "[8]", "value": 6.6, "unit": "mL/min/kg"}, {"measurement": "AUC/dose", "setting": "Mus musculus [9]", "value": 1.45, "unit": "µg·h/mL/mg/kg"}, {"measurement": "AUC/dose", "setting": "Mus musculus [10]", "value": 2.54, "unit": "µg·h/mL/mg/kg"}, {"measurement": "Activity", "setting": "Mus musculus [11]", "value": "Toxic"}, {"measurement": "AUC/dose", "setting": "Mus musculus [12]", "value": 2.98, "unit": "µg·h/mL"}, {"measurement": "half-life", "setting": "[13]", "value": 3.1, "unit": "h"}, {"measurement": "AUC(0-inf)", "setting": "[14]", "value": 72300, "unit": "ng·h/mL"}, {"measurement": "Activity", "setting": "Mus musculus [15]", "value": "Toxic"}]}, {"compound": "Cl.NC[C@H]1OB(O)c2c(OCCO)ccc(Cl)c21", "values": [{"measurement": "Activity", "setting": "[16]", "value": 4.7, "unit": "log10CFU"}, {"measurement": "AUC/dose", "setting": "Mus musculus [17]", "value": 2.03, "unit": "µg·h/mL/mg/kg"}, {"measurement": "Activity", "setting": "[18]", "value": 4.6, "unit": "log10CFU"}, {"measurement": "MTD", "setting": "[19]", "value": 100, "unit": "mg/kg"}, {"measurement": "bioavailability", "setting": "[20]", "value": 100, "unit": "%"}, {"measurement": "MTD", "setting": "[21]", "value": 300, "unit": "mg/kg"}, {"measurement": "Activity", "setting": "[22]", "value": 6.4, "unit": "log10CFU"}, {"measurement": "Activity", "setting": "[23]", "value": 4.3, "unit": "log10CFU"}, {"measurement": "AUC(0-t) at 24 h", "setting": "[24]", "value": 88200, "unit": "ng·h/mL"}, {"measurement": "Cmax", "setting": "[25]", "value": 17800, "unit": "ng/mL"}, {"measurement": "Activity", "setting": "[26]", "value": 4.4, "unit": "log10CFU"}, {"measurement": "AUC(0-inf)", "setting": "[27]", "value": 11100, "unit": "ng·h/mL"}, {"measurement": "IC50", "setting": "[28]", "value": 132, "unit": "µM"}, {"measurement": "clearance", "setting": "[29]", "value": 8.5, "unit": "mL/min/kg"}, {"measurement": "Tmax", "setting": "[30]", "value": 0.9, "unit": "h"}, {"measurement": "Activity", "setting": "[31]", "value": "Dose-dependent effect"}, {"measurement": "half-life", "setting": "[32]", "value": 3.6, "unit": "h"}, {"measurement": "Activity", "setting": "[33]", "value": 6, "unit": "log10CFU"}]}]}
